Measured values collected from several papers.
Protocols differ between the studies behind these lines.
Target: Serine/threonine-protein kinase NLK (NLK, Homo sapiens, UniProt Q9UBE8)
Residues used in one study (Q9UBE8 1-527): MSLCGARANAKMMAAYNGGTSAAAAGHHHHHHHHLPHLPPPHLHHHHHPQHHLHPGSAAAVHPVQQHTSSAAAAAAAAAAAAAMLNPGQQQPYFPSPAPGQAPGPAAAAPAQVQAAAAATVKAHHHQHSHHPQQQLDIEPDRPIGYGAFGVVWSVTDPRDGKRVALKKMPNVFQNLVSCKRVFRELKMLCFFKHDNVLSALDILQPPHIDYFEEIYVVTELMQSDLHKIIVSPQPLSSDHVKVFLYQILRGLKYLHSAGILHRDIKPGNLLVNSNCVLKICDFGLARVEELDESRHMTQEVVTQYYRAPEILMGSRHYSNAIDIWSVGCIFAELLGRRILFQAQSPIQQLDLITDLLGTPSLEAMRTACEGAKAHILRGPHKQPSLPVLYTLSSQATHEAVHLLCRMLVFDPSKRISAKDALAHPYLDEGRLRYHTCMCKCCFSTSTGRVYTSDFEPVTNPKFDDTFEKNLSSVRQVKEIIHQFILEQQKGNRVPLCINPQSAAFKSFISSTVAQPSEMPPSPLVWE

For `COc1cc(-c2cn(C3CCc4c(F)cccc4N(CC(F)(F)F)C3=O)nn2)ccc1-n1cnc(C)c1` (stereo not shown), the remaining binding was 100% (cell-free assay, competition with immobilised ligand; 1 µM).
`CC(C)(C)c1nc2c(s1)c1nc(N)ncc1c1ccc(NS(=O)(=O)c3c(F)cccc3F)c(F)c12` has a remaining activity of 91% (enzyme activity, inhibitor, radiometric; 1 µM).
`Cc1ccc(NC(=O)c2ccc(C)c(C(F)(F)F)c2)cc1C#Cc1nn(C2CCC(O)CC2)c2ncnc(N)c12` (stereo not shown) has a remaining signal of 82% (cell-free assay; 10 µM).
`O=C1NC(=O)c2cc(Nc3ccc(F)cc3)c(Nc3ccc(F)cc3)cc21` gave a remaining signal of 103% (cell-free assay; 0.5 µM).
The remaining binding of `O=S(=O)(NC1CCC(c2cc(F)ccc2F)(S(=O)(=O)c2ccc(Cl)cc2)CC1)C(F)(F)F` (stereo not shown) is reported as 100% (cell-free assay, competition with immobilised ligand; 1 µM).
`CCN(CC)CCNC(=O)c1c(C)[nH]c(/C=C2\C(=O)Nc3ccc(F)cc32)c1C` gave an inhibition of 7% (enzyme activity, inhibitor; 10 µM).
`Cn1cncc1C1=CN(c2ncnc3[nH]cnc23)CCS1` gave an inhibition of 19.6% (enzyme activity, inhibitor, radiometric; 50 nM).
The remaining signal of `Cc1ccc(C(=O)Nc2ccc(CN3CCN(C)CC3)c(C(F)(F)F)c2)cc1C#Cc1cnc2cccnn12` is reported as 52% (cell-free assay; 23.5 nM).
With `Cc1sc(C(=O)NC2COC2)cc1-n1cc(NC(=O)Nc2c(F)cccc2Cl)cn1` the remaining activity was 85.2% (enzyme activity, inhibitor; 10 µM).
With `NS(=O)(=O)c1cc(NC(=O)Cc2ccccc2)ccc1Oc1cccc(Cl)c1` the remaining binding was 100% (cell-free assay, competition with immobilised ligand; 1 µM).
For `CN1CC(Oc2cnc(C#N)cc2-c2ccn3nc(NC(=O)C4CC4)cc3c2)C1`, the inhibition was 10% (enzyme activity, inhibitor; 1 µM).
The remaining binding of `CNC(=O)Nc1ccc2c(c1)CC[C@@]21OC(=O)N(CC(=O)N(Cc2ccc(F)cc2)[C@@H](C)C(F)(F)F)C1=O` is reported as 82% (binding, competition with immobilised ligand; 1 µM).
With `CNC(=O)c1cc(Oc2ccc(NC(=O)Nc3ccc(Cl)c(C(F)(F)F)c3)cc2)ccn1` the inhibition was -5% (enzyme activity, inhibitor; 0.3 µM).
`O=C(Nc1cnn(-c2csc(C(=O)NC3COC3)c2)c1)Nc1ccccc1Cl` has a remaining activity of 99.5% (enzyme activity, inhibitor; 5 µM).
`CCCS(=O)(=O)Nc1ccc(F)c(C(=O)c2c[nH]c3ncc(-c4ccc(Cl)cc4)cc23)c1F` has an inhibition of < 10% (enzyme activity, inhibitor; 1 µM).
The remaining binding of `O=C(NCc1ncc(C(F)(F)F)cc1Cl)c1ccc2c(c1)C1(CCS(=O)(=O)CC1)[C@H](C1CC1)N2S(=O)(=O)c1ccc(F)cc1` is reported as 100% (cell-free assay, competition with immobilised ligand; 1 µM).
The inhibition of `Cc1ccc(Nc2nccc(N(C)c3ccc4c(C)n(C)nc4c3)n2)cc1S(N)(=O)=O` is reported as 67% (enzyme activity, inhibitor; 10 µM).
With `C[C@H](c1ccnc(Nc2nc3ccc(-c4cc(N(C)C)ncn4)cc3[nH]2)c1)N1CCN(C(=O)CC(F)(F)F)CC1` the remaining binding was 88% (cell-free assay, competition with immobilised ligand; 0.1 µM).
With `O=C1Nc2ccc(Cl)cc2C1=Cc1cc(Cl)c(O)c(Cl)c1` the remaining signal was 38.9% (cell-free assay; 0.5 µM).
